The test system of test [1] is Mus musculus. Put plainly: Tested in vivo for antagonistic activity against antinociceptive effect of icv-administered DPDPE in mice at 24 hr. The class given is functional. A digest of the protocol: (§1)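 Mice were pretreated icv with antagonist at 5 nmol. Antinociception from icv DPDPE (delta1) or DSLET (delta2) was measured 1.5 or 24 h later. ED50 ratio is pretreated ED50 over control ED50. Selectivity is the DSLET ED50 ratio divided by the DPDPE ED50 ratio.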

Test [2] deals with Mus musculus. Put plainly: Tested in vivo for antagonistic activity against antinociceptive effect of icv-administered DSLET in mice at 24 hr. The class given is functional. An outline of the steps:
as §1

The next test has as its target Mu-type opioid receptor (Cavia porcellus, UniProt P97266). Put plainly: Tested for binding affinity against mu opioid receptor using [3H]DAMGO as a radioligand in the guinea pig brain membranes. The class given is cell membranes. A digest of the protocol:
(§2)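 Radioligand competition in guinea pig brain membranes. Kappa sites were labelled with [3H]U69593 and mu sites with [3H]DAMGO. Delta1 sites used [3H]DPDPE and delta2 sites used [3H]DSLET, both in the presence of 100 nM unlabelled DAMGO. Results are reported as Ki.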

For test [3], the target named is Delta-type opioid receptor (Mus musculus) (UniProt P32300). The experiment in a line: Antagonistic activity against opioid delta receptor in mouse vas deferens after 30 min. IC50 ratio determined without washing (prewash). The class given is functional. A digest of the protocol: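 Electrically stimulated mouse vas deferens with DADLE as the delta agonist. Antagonist at 100 nM was incubated for 30 min. Agonist IC50 was measured directly without washing. Result is the IC50 ratio versus control agonist IC50.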

Test [4] concerns the target Kappa-type opioid receptor (Cavia porcellus) (UniProt P41144). Put plainly: Antagonistic activity against Opioid receptor kappa 1 in guinea pig ileum assay. Type of test: functional, tissue-based. A digest of the protocol: (§3)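 Electrically stimulated guinea pig ileum. Antagonist present at 100 nM during a 30 min incubation. Agonists were morphine (mu) and ethylketazocine (kappa). Antagonism was expressed as IC50 ratio: agonist IC50 with antagonist divided by control IC50.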

Test [5] deals with Delta-type opioid receptor (Mus musculus) (UniProt P32300). Put plainly: Antagonistic activity against opioid delta receptor in mouse vas deferens after 30 min incubation. Preparation was washed (5x) with buffer after incubation with antagonist. Type of test: functional, tissue-based. An outline of the steps: (§4)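 Electrically stimulated mouse vas deferens with DADLE as the delta agonist. Antagonist at 100 nM was incubated for the stated time (10, 30 or 60 min). The preparation was then washed 5 times with buffer before agonist IC50 was measured. Result is the IC50 ratio, agonist IC50 with antagonist over control IC50.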

For test [6], the target named is Delta-type opioid receptor (Homo sapiens) (UniProt P41143). Put plainly: Selectivity ratio as ratio of ED50 value against delta-2 receptor to that delta-1 receptor after hours of administration,. The class given is functional, organism-based. A digest of the protocol:
as §1

Test [7] deals with T1, Opioid receptors; mu & delta (Homo sapiens) (UniProt P41143+P35372). Put plainly: Selectivity ratio as the ratio of IC50 ratio of delta receptor to that of mu receptor. Type of test: functional. An outline of the steps: (§5)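 Each selectivity value is the delta IC50 ratio from mouse vas deferens (DADLE, 100 nM antagonist, 30 min) divided by the kappa (ethylketazocine) or mu (morphine) IC50 ratio from guinea pig ileum. A value of 1 was used wherever an IC50 ratio was below 1.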

Test [8] has as its target Kappa-type opioid receptor (Cavia porcellus, UniProt P41144). Put plainly: Tested for binding affinity against Opioid receptor kappa 1 using [3H]U-69593 as a radioligand in the guinea pig brain membranes. The class given is cell membranes. An outline of the steps: as §2
Test [9] addresses T1, Opioid receptors; mu & delta (Homo sapiens). The experiment in a line: Selectivity ratio as ratio of Ki value towards mu receptor to that of delta-1 receptor. Type of test: protein assay.
Test [10] addresses T2, Opioid receptors; delta & kappa (Homo sapiens) (UniProt P41145+P41143). The experiment in a line: Selectivity ratio as ratio of Ki value towards kappa receptor to that of delta-1 receptor. Type of test: protein assay.
Test [11] concerns the target Mu-type opioid receptor (Cavia porcellus) (UniProt P97266). Put plainly: Antagonistic activity against Opioid receptor mu 1 in guinea pig ileum assay. Type of test: functional, tissue-based. A digest of the protocol:
as §3

Test [12] addresses Delta-type opioid receptor (Mus musculus) (UniProt P32300). The experiment in a line: Antagonistic activity against opioid delta receptor in mouse vas deferens after 10 minutes. Preparation was washed (5x) with buffer after incubation with antagonist. The class given is functional, tissue-based. A digest of the protocol: as §4
Test [13] deals with Delta-type opioid receptor (Homo sapiens) (UniProt P41143). The experiment in a line: Selectivity ratio as ratio of ED50 value against delta-2 receptor to that delta-1 receptor after 1.5 administration. The class given is functional, organism-based. A digest of the protocol: as §1
In test [14] the target is T2, Opioid receptors; delta & kappa (Homo sapiens). The experiment in a line: Selectivity ratio as the ratio of IC50 ratio of delta receptor to that of kappa receptor. Type of test: functional. A digest of the protocol:
as §5

For test [15], the system named is Mus musculus. Put plainly: Tested in vivo for antagonistic activity against antinociceptive effect of icv-administered DSLET in mice at 1.5 hr. The class given is functional. A digest of the protocol:
as §1

The subject of test [16] is Mus musculus. Put plainly: Tested in vivo for antagonistic activity against antinociceptive effect of icv-administered DPDPE in mice at 1.5 hr. Type of test: functional. A digest of the protocol:
as §1

Test [17] deals with Delta-type opioid receptor (Mus musculus) (UniProt P32300). The experiment in a line: Tested […] for antagonistic activity against opioid delta receptor in mice at incubation time of 60 minutes. Preparation was washed (5x) with buffer after incubation with antagonist. The class given is functional.

The term Ki denotes the dissociation constant of the complex between target and ligand, obtained from inhibition or displacement.

Chain of Delta-type opioid receptor (Mus musculus) (P32300 whole entry): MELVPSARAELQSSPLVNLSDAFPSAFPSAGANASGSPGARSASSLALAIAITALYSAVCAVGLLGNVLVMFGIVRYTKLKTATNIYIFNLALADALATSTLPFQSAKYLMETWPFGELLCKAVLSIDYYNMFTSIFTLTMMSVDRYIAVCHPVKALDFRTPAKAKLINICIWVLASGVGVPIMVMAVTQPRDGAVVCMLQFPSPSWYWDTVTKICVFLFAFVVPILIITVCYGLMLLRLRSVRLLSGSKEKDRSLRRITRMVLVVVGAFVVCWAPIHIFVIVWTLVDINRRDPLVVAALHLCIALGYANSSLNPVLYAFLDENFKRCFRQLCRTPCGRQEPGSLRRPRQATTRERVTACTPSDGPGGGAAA
Chain of Kappa-type opioid receptor (P41144 whole entry): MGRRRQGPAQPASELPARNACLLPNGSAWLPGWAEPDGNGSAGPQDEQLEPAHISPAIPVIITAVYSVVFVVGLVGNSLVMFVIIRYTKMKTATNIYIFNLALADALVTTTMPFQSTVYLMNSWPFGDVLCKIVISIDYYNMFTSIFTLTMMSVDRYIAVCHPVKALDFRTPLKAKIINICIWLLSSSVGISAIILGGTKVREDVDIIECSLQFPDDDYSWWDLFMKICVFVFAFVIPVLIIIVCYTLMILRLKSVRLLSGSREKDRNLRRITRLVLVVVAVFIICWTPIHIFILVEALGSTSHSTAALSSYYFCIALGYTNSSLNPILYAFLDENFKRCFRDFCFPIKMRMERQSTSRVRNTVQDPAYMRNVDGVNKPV
Chain of Kappa-type opioid receptor (Cavia porcellus) (P41144 whole entry): as above
T1 sequence (P35372 whole entry, looked up): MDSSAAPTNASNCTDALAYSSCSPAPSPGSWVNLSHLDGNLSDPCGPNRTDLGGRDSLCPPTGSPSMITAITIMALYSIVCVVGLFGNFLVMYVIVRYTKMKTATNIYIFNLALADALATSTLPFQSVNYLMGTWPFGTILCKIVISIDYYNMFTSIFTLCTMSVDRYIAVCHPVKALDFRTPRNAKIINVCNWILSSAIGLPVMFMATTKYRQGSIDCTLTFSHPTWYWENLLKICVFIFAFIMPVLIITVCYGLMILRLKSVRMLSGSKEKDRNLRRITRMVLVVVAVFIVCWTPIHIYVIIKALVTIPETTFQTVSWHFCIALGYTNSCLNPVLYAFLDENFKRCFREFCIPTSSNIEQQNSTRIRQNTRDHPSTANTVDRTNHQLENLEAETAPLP
T1 sequence (P41143 whole entry, looked up): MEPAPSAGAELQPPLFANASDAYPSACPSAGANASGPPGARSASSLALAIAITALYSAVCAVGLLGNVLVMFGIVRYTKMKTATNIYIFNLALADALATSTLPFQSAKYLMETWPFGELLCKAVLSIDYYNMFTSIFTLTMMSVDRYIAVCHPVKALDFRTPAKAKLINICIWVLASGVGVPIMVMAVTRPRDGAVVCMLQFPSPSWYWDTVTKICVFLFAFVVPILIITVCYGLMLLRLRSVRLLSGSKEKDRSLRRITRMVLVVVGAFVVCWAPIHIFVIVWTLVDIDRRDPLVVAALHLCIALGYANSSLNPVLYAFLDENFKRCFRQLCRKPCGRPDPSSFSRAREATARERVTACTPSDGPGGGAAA
Chain of Mu-type opioid receptor (Cavia porcellus) (P97266 whole entry): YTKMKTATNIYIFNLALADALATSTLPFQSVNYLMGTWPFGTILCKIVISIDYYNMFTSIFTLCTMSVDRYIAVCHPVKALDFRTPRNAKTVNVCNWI
Chain of Mu-type opioid receptor (P97266 whole entry): as above
Chain of Delta-type opioid receptor (Homo sapiens) (P41143 whole entry): as the sequence (P41143 whole entry, looked up) above
T2 sequence (P41143 whole entry, looked up): as above
T2 sequence (P41145 whole entry, looked up): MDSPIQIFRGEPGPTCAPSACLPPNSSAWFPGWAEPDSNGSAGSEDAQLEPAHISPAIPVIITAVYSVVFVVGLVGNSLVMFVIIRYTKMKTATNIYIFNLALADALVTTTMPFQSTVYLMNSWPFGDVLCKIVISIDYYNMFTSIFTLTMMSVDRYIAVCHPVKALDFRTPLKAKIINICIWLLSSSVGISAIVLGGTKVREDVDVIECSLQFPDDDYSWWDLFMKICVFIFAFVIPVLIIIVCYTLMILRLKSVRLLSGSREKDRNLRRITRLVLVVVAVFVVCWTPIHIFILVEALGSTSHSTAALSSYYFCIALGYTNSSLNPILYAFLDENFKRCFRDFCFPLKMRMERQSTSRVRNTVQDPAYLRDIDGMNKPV

Turning to `Oc1ccc2c3c1O[C@H]1c4c(c5ccccc5n4Cc4ccc(N=C=S)cc4)C[C@@]4(O)C(C2)N(CC2CC2)CCC314` (some centres not stated), the ED50 ratio with Mus musculus [1] is reported as 2.5; in the test on Mus musculus [2] it was 4.2; with Mus musculus [15], 3.8; with Mus musculus [16], 1.1. Besides, the values for the Ki (at Mu-type opioid receptor; in test [8]) were 289 nM and 245 nM, respectively. The IC50 ratio in test [3] was 18; in test [4] it was 0.6; in test [5] it was 20; in test [11], 1.3; in test [12], 6.7. The Selectivity is 1.7 in test [6]; 25 in [7]; 55 in [9]; 46 in [10]; 3.5 in test [13]; 18 in [14].
As to `O=C(CBr)Nc1ccccc1Cn1c2c(c3ccccc31)C[C@@]1(O)C3Cc4ccc(O)c5c4C1(CCN3CC1CC1)[C@H]2O5` (some centres not stated), the IC50 ratio stood at 35 in test [3], 1.1 in test [4], 13 in test [5] and 1.7 in test [11]. Besides, the results for the Selectivity in test [7] and in [14] were 21 and 33, respectively.
In the case of `O=C(CBr)Nc1cccc(Cn2c3c(c4ccccc42)C[C@@]2(O)C4Cc5ccc(O)c6c5C2(CCN4CC2CC2)[C@H]3O6)c1` (some centres not stated), the ED50 ratio in the test on Mus musculus [1] worked out at 2.8; in the test with Mus musculus [2] it was 6.9; in the test on Mus musculus [15], 2.4; with Mus musculus [16], 1. Moreover, the figures for the Ki (on Mu-type opioid receptor; in [8]) were 15.3 nM and 8.8 nM, respectively. The IC50 ratio in test [3] turned out to be 511; in test [4] it was 0.9; in [5] it was 51; in [11], 3.8; in [12] it was 44. The Selectivity in [6] was determined as 2.5; in test [7], 135; in test [9] it was 805; in test [10], 463; in test [13] it was 2.4; in [14] it was 511.
As for `Oc1ccc2c3c1O[C@H]1c4c(c5ccccc5n4Cc4cccc(N=C=S)c4)C[C@@]4(O)C(C2)N(CC2CC2)CCC314` (some centres not stated), the ED50 ratio was determined as 3.5 with Mus musculus [1], 4.1 in the test on Mus musculus [2], 1.9 in the test with Mus musculus [15] and 1.1 in the test with Mus musculus [16]. Also, the Ki was 66.2 nM at Mu-type opioid receptor and 104 nM in test [8]. Besides, the IC50 ratio in test [4] came out at 1.2; in [11], 0.8. For the same compound, the Selectivity in [6] turned out to be 1.2; in test [9], 16; in test [10], 5; in test [13], 1.7.
As to `O=C(CBr)Nc1ccc(Cn2c3c(c4ccccc42)C[C@@]2(O)C4Cc5ccc(O)c6c5C2(CCN4CC2CC2)[C@H]3O6)cc1` (some centres not stated), the IC50 ratio in test [17] came to 1.4; in [3] it was 30; in [4], 0.9; in test [5], 12; in test [11], 0.7; in [12], 3.6. Further, the Selectivity in test [7] and in [14] was 30 in each case.
Turning to `Oc1ccc2c3c1O[C@H]1c4c(c5ccccc5n4Cc4ccccc4N=C=S)C[C@@]4(O)C(C2)N(CC2CC2)CCC314` (some centres not stated), the ED50 ratio in the test on Mus musculus [1] is 19.4; with Mus musculus [2], 8.8; in the test with Mus musculus [15], 1.4; with Mus musculus [16], 1.1. The IC50 ratio in test [17] was found to be 216; in [3], 57; in test [4], 1.3; in [5] it was 39; in test [11], 0.6; in [12], 23. Besides, the values for the Ki (on Mu-type opioid receptor; in test [8]) were 151 nM and 615 nM, respectively. Further, the Selectivity in test [6] came out at 0.5; in [7] it was 57; in test [9], 76; in test [10], 308; in test [13] it was 1.3; in test [14] it was 45.
On to `Oc1ccc2c3c1O[C@H]1c4c(c5ccccc5n4Cc4ccccc4)C[C@@]4(O)C(C2)N(CC2CC2)CCC314` (some centres not stated), for which the ED50 ratio in the test on Mus musculus [1] was 1.5; with Mus musculus [2] it was 11.1; with Mus musculus [15] it was 3.2; in the test on Mus musculus [16], 1. Further, the IC50 ratio in [3] came out at 208; in test [4] it was 0.4; in test [11], 1.6. In addition, the Selectivity in test [6] worked out at 7.4; in [7], 131; in [13], 3.2; in test [14] it was 208.
Consider `CC(=O)Nc1ccc(Cn2c3c(c4ccccc42)C[C@@]2(O)C4Cc5ccc(O)c6c5C2(CCN4CC2CC2)[C@H]3O6)cc1` (some centres not stated), for which the IC50 ratio in test [17] amounted to 7.1; in test [3], 31; in [4] it was 0.2; in test [5] it was 3.1; in test [11], 0.9; in [12], 1.6. Also, the Selectivity in test [7] and in test [14] was 31 throughout.
For `CC(=O)Nc1cccc(Cn2c3c(c4ccccc42)C[C@@]2(O)C4Cc5ccc(O)c6c5C2(CCN4CC2CC2)[C@H]3O6)c1` (some centres not stated), the IC50 ratio in [3] came out at 33; in [4] it was 0.9; in [5], 18; in [11], 5.3; in test [12] it was 16. For the same compound, the Selectivity in test [7] and in [14] was 31 each time.
For `CC(=O)Nc1ccccc1Cn1c2c(c3ccccc31)C[C@@]1(O)C3Cc4ccc(O)c5c4C1(CCN3CC1CC1)[C@H]2O5` (some centres not stated), the IC50 ratio in test [3] was 54; in [4], 1.3; in test [5], 10; in test [11] it was 1.9. Besides, the results for the Selectivity in test [7] and in test [14] were 29 and 42, respectively.
As for `O=C(CI)Nc1ccccc1Cn1c2c(c3ccccc31)C[C@@]1(O)C3Cc4ccc(O)c5c4C1(CCN3CC1CC1)[C@H]2O5` (some centres not stated), the IC50 ratio in test [3] turned out to be 50.7; in test [4], 0.5; in test [5], 25.5; in [11] it was 0.7; in [12] it was 51.2. In addition, the Selectivity in test [7] and in test [14] was 51 each time.

For the origin of these results see ChEMBL document CHEMBL1128299, “Electrophilic N-benzylnaltrindoles as delta opioid receptor-selective antagonists” (J Med Chem, 1995).
